Results taken from paper PMC7127808 (Biochimie, 2017).

Experiments:
[1] = molecular target: T1, rat APN activity (Rattus norvegicus, UniProt P15684); test: In vivo effects of inhibitors on APN activity in rat organs; conditions: for blood-brain barrier crossing: inferred from inhibition of APN activity in the brain of rats
T1 sequence (P15684 1-965): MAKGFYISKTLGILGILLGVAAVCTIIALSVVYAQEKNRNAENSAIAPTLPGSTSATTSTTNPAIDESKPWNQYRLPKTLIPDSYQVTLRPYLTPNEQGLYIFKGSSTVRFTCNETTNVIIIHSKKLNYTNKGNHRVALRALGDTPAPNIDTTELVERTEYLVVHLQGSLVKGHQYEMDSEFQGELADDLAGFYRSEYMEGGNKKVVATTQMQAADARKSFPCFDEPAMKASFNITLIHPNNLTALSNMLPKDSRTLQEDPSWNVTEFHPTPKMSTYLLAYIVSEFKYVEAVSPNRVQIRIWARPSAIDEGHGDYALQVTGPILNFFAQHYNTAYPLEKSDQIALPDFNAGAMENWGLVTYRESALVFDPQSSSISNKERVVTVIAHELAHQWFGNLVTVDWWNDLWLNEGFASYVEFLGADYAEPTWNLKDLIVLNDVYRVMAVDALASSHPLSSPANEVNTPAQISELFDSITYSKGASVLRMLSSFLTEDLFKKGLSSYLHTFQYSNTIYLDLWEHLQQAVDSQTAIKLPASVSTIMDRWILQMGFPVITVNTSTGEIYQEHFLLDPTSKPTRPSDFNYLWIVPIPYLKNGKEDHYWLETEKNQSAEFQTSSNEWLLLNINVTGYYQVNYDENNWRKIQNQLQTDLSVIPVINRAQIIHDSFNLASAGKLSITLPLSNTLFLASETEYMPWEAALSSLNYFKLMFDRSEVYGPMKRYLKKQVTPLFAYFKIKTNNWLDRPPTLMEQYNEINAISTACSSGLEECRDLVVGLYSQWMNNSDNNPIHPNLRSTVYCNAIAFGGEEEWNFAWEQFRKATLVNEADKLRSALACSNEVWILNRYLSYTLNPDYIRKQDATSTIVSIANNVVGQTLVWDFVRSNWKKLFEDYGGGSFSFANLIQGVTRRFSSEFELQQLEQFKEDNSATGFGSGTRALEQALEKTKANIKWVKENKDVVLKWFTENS
Procedure, shortened: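 Wistar rats (80–100 days, 260–300 g) got one intraperitoneal injection of inhibitor, 3 μg/g body weight in 100 μL 0.9% saline, or saline alone (n = 6 per group). Decapitation 1 h later; organs frozen, stored at −70 °C. NaCl-washed membranes from 10% (w/v) homogenates in 50 mM Tris-HCl pH 8. APN kinetic assay as for porcine APN, 30 min. Mean ± SD; ANOVA, Tukey-Kramer.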

[2] = molecular target: porcine kidney cortex glutamyl aminopeptidase (porcine aminopeptidase A; pAPA) (Sus scrofa, UniProt Q95334); test: Porcine aminopeptidase A; assay type: biochemical; conditions: read-out: IC50 vs pAPA; dose-response, L-Glu-pNA
Chain of porcine kidney cortex glutamyl aminopeptidase (porcine aminopeptidase A; pAPA) (Q95334 whole entry): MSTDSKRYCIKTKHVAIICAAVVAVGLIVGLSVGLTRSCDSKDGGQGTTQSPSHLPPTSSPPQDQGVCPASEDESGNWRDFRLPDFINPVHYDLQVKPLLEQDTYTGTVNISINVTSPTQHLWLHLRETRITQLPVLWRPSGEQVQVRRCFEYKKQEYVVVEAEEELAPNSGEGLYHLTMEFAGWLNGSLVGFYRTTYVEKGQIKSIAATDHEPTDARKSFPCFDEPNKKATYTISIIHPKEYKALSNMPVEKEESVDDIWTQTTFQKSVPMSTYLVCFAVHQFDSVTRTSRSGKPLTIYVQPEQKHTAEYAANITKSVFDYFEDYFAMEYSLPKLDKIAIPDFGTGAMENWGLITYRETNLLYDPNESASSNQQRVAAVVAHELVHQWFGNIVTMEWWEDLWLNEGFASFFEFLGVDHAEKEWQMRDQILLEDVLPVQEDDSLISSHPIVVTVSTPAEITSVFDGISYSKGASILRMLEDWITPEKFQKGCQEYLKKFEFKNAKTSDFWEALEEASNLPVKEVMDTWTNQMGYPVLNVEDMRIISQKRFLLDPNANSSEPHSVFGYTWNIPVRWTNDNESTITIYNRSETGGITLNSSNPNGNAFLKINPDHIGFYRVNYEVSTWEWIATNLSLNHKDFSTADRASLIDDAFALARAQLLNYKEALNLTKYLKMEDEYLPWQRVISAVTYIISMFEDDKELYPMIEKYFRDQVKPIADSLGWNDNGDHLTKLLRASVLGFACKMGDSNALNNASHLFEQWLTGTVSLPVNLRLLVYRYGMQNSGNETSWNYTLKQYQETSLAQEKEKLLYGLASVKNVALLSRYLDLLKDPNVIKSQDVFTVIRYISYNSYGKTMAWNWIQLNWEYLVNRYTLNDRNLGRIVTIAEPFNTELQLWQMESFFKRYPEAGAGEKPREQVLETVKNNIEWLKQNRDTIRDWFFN
Procedure, shortened: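 Microsomes from porcine kidney cortex, prepared as for placental APN, used at 1 mg/mL in 50 mM Tris-HCl pH 8, 0.1% Triton X100, 1 mM CaCl2. Substrate L-Glu-pNA at or below one KM. p-Nitroaniline release read at 405 nm every 15 s for 5 min, 37 °C. Test compounds came from 10 mM DMSO stocks diluted in buffer. IC50 came from nonlinear regression of dose-response data.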

[3] = molecular target: T2, Porcine kidney APN (pAPN) (Sus scrofa, UniProt P15145); test: Porcine kidney APN; assay type: biochemical; conditions: for Inhibition Type: Table 1, hAPN and pAPN, Lineweaver-Burk diagnosis (hAPN data not shown); for α (pAPN): factor between αKi and Ki vs pAPN; for IC50: read-out: IC50 vs pAPN, 30 min pre-incubation, substrate at KM, n = 4
T2 sequence (P15145 1-963): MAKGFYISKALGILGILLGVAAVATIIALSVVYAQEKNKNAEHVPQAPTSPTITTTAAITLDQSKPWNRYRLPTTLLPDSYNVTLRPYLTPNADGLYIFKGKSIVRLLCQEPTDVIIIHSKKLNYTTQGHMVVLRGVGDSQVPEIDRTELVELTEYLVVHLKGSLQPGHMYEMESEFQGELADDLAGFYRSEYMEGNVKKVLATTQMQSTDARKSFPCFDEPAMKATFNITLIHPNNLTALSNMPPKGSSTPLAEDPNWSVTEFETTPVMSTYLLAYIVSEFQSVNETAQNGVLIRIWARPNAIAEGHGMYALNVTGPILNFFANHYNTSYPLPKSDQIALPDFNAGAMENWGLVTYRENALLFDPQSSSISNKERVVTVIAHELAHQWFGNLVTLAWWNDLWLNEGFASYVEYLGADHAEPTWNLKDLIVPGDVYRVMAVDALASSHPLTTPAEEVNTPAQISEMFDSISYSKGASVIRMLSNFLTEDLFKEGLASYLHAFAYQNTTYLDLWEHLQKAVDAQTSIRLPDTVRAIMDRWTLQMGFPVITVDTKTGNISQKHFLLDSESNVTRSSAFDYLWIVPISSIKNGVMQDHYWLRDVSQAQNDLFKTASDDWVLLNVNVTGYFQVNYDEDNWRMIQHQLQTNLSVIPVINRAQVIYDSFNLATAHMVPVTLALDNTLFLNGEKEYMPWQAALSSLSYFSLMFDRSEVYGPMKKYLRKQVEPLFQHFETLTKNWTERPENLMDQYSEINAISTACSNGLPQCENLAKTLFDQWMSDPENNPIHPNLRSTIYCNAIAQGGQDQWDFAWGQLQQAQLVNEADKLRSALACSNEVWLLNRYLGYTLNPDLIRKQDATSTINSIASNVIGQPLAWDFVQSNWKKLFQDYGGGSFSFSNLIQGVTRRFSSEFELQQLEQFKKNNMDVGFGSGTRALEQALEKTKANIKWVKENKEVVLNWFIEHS

[4] = molecular target: Human placental aminopeptidase N (hAPN) (Homo sapiens, UniProt P15144); test: Human placental aminopeptidase N; assay type: biochemical; conditions: read-out: IC50 vs hAPN; 30 min pre-incubation; substrate at KM; n = 4
Chain of Human placental aminopeptidase N (hAPN) (P15144 whole entry): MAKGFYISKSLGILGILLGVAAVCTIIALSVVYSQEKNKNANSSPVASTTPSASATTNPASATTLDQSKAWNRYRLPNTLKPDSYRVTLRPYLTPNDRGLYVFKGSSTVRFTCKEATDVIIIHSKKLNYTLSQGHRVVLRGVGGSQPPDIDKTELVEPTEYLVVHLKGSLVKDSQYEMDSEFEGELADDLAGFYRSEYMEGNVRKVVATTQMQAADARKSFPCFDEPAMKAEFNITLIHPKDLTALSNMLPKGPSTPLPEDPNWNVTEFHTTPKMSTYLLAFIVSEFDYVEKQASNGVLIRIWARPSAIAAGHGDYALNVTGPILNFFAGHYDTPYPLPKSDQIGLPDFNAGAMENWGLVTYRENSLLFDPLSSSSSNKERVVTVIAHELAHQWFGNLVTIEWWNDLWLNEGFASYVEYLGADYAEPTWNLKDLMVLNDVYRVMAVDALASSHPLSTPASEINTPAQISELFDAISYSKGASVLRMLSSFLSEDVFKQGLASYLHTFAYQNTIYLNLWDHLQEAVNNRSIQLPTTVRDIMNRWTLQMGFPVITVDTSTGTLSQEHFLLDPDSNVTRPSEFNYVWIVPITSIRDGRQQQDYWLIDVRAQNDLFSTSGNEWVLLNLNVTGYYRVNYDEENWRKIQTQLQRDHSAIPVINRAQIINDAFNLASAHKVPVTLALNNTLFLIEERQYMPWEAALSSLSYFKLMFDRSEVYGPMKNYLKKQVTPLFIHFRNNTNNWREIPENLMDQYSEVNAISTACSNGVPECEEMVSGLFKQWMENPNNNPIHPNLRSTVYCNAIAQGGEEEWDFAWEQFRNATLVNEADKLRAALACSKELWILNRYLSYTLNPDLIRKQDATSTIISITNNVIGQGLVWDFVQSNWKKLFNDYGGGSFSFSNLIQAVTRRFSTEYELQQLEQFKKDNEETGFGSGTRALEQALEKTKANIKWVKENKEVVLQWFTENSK

[5] = system: Wistar rats; test: Mortality and spontaneous behavior after intraperitoneal injection; assay type: in vivo; conditions: 3 μg/g b.w. intraperitoneal, compared to the vehicle group (not shown)
[6] = rat, 3 μg/g b.w. intraperitoneal, 60 min, vs saline injected animals

SMILES	blood-brain barrier crossing [1]	APN activity in brain [1, 6]	APN activity in kidney [1, 6]	APN activity in liver [1, 6]	IC50 [2] [µM]	Inhibition Type [3]	α (pAPN) [3]	IC50 [3] [µM]	IC50 [4] [µM]	mortality or change in rat spontaneous behavior [5]	APN activity in pancreas [1, 6]
O=C(NNC(=NS(=O)(=O)c1ccc(-n2nc(C(F)(F)F)cc2-c2cccs2)cc1)N1CCCC1)c1ccc(Cl)cc1 [BTB07018, N1-[[2-(4-chlorobenzoyl)hydrazino](tetrahydro-1H-pyrrol-1-yl)methylidene]-4-[5-(2-thienyl)-3-(trifluoromethyl)-1H-pyrazol-1-yl]benzene-1-sulfonamide]	crossed the blood-brain barrier	decreased APN activity	decreased APN activity	decreased APN activity	4.74 ± 0.1	Non-competitive α > 1	1.82	2.29 ± 0.1	2.67 ± 0.11	did not induce any mortality or change in rat spontaneous behavior	–
C(=C1c2ccccc2-c2c1ccc1ccccc21)c1cc2c3c(cccc3c1)-c1ccccc1-2 [BTB11079, 2-(7H-benzo[c]fluoren-7-ylidenmethyl)fluoranthene]	–	–	–	–	3.88 ± 0.11	Non-competitive α > 1	11.40	2.95 ± 0.1	–	did not induce any mortality or change in rat spontaneous behavior	–
CC(C)C[C@H](NC(=O)[C@@H](O)[C@H](N)Cc1ccccc1)C(=O)O [Bestatin, reference compound]	–	–	–	–	–	Non-competitive α > 1	5.97	–	–	–	–
N#Cc1cc(Cc2ccc3c(ccc4ccccc43)c2C#N)cc2c1ccc1ccccc12 [JFD00064, 2-[(1-cyano-3-phenanthryl)methyl]phenanthrene-1-carbonitrile]	crossed the blood-brain barrier	decreased APN activity	decreased APN activity	decreased APN activity	1.82 ± 0.11	Non-competitive α > 1	2.69	2.83 ± 0.1	–	did not induce any mortality or change in rat spontaneous behavior	inhibited the APN activity
